Test results: ChEMBL document CHEMBL1177688, “Synthesis of novel pyrazolic analogues of chalcones and their 3-aryl-4-(3-aryl-4,5-dihydro-1H-pyrazol-5-yl)-1-phenyl-1H-pyrazole derivatives as potential antitumor agents” (2010)

Columns and labels:
Assay type in all cases: functional
OVCAR-5 = experiment: Antiproliferative activity against human OVCAR5 cells after 48 hrs by SRB assay; conditions: OVCAR-5, 48 h
How it was run: (§1)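 NCI 60-cell-line human tumour panel, secondary five-dose screen. Compounds tested at 100, 10, 1.0, 0.1 and 0.01 µM with 48 h continuous exposure. Cell growth was estimated by sulforhodamine B protein staining. GI50 is the concentration giving a 50% reduction in net protein increase relative to untreated control cells over the incubation. TGI and LC50 were also derived.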

CAKI-1 = experiment: Antiproliferative activity against human Caki1 cells after 48 hrs by SRB assay; conditions: CAKI-1, 48 h
How it was run: (§2)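 NCI 60-cell human tumour line panel. Continuous 48 h drug exposure at five concentrations (100, 10, 1.0, 0.1, 0.01 µM). Cell growth estimated by sulforhodamine B protein staining. GI50 = concentration giving 50% reduction in net protein increase versus control cells over the incubation. LC50 = molar concentration killing 50% of cells.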

EKVX = experiment: Antiproliferative activity against human EKVX cells after 48 hrs by SRB assay; conditions: read-out: LC50 (the source's name); how it was run: as §1
HCC 2998 = experiment: Antiproliferative activity against human HCC2998 cells after 48 hrs by SRB assay; conditions: HCC 2998, 48 h; how it was run: as §1
MCF7 = experiment: Antiproliferative activity against human MCF7 cells after 48 hrs by SRB assay; conditions: MCF7, 48 h, read-out: LC50 (the source's name); how it was run: as §1
MDA-MB-231 = experiment: Antiproliferative activity against human MDA-MB-231 cells after 48 hrs by SRB assay; conditions: MDA-MB-231, 48 h; how it was run: as §2
UACC-62 = experiment: Antiproliferative activity against human UACC62 cells after 48 hrs by SRB assay; conditions: UACC-62, 48 h; how it was run: as §1
BT-549 = experiment: Antiproliferative activity against human BT549 cells after 48 hrs by SRB assay; conditions: BT-549, 48 h, read-out: LC50 (the source's name); how it was run: as §1
DU-145 = experiment: Antiproliferative activity against human DU145 cells after 48 hrs by SRB assay; conditions: DU-145, 48 h, read-out: LC50 (the source's name); how it was run: as §1
SF-268 = experiment: Antiproliferative activity against human SF268 cells after 48 hrs by SRB assay; conditions: SF-268, 48 h; how it was run: as §1
U-251 = experiment: Antiproliferative activity against human U251 cells after 48 hrs by SRB assay; conditions: U-251, 48 h; how it was run: as §2
SR = experiment: Antiproliferative activity against human SR cells after 48 hrs by SRB assay; how it was run: as §1
MDA-MB-468 = experiment: Antiproliferative activity against human MDA-MB-468 cells after 48 hrs by SRB assay; conditions: MDA-MB-468, 48 h, read-out: LC50 (the source's name); how it was run: as §1
SK-OV-3 = experiment: Antiproliferative activity against human SKOV3 cells after 48 hrs by SRB assay; conditions: SK-OV-3, 48 h; how it was run: as §1
RXF 393 = experiment: Antiproliferative activity against human RXF393 cells after 48 hrs by SRB assay; conditions: RXF 393, 48 h; how it was run: as §2
SF-295 = experiment: Antiproliferative activity against human SF295 cells after 48 hrs by SRB assay; conditions: SF-295, 48 h; how it was run: as §1
NCI-H226 = experiment: Antiproliferative activity against human NCI-H226 cells after 48 hrs by SRB assay; conditions: NCI-H226, 48 h, read-out: LC50 (the source's name); how it was run: as §1
KM12 = experiment: Antiproliferative activity against human KM12 cells after 48 hrs by SRB assay; conditions: KM12, 48 h, read-out: LC50 (the source's name); how it was run: as §1
COLO 205 = experiment: Antiproliferative activity against human COLO205 cells after 48 hrs by SRB assay; conditions: COLO 205, 48 h; how it was run: as §2
SK-MEL-2 = experiment: Antiproliferative activity against human SK-MEL-2 cells after 48 hrs by SRB assay; conditions: SK-MEL-2, 48 h, read-out: LC50 (the source's name); how it was run: as §1
M14 = experiment: Antiproliferative activity against human M14 cells after 48 hrs by SRB assay; conditions: M14, 48 h, read-out: LC50 (the source's name); how it was run: as §1
UO-31 = experiment: Antiproliferative activity against human UO31 cells after 48 hrs by SRB assay; conditions: UO-31, 48 h, read-out: LC50 (the source's name); how it was run: as §1
NCI-H23 = experiment: Antiproliferative activity against human NCI-H23 cells after 48 hrs by SRB assay; conditions: NCI-H23, 48 h; how it was run: as §2
SF-539 = experiment: Antiproliferative activity against human SF539 cells after 48 hrs by SRB assay; conditions: SF-539, 48 h; how it was run: as §2
T47D = experiment: Antiproliferative activity against human T47D cells after 48 hrs by SRB assay; how it was run: as §2
[1] = Antiproliferative activity against human […] cells after 48 hrs by SRB assay; how it was run: as §1
NCI-H322M = experiment: Antiproliferative activity against human NCI-H322M cells after 48 hrs by SRB assay; conditions: read-out: LC50 (the source's name); how it was run: as §1
NCI-H522 = experiment: Antiproliferative activity against human NCI-H522 cells after 48 hrs by SRB assay; conditions: NCI-H522, 48 h; how it was run: as §1
LOX IMVI = experiment: Antiproliferative activity against human LOXIMVI cells after 48 hrs by SRB assay; how it was run: as §1
IGROV-1 = experiment: Antiproliferative activity against human IGROV1 cells after 48 hrs by SRB assay; conditions: IGROV-1, 48 h, read-out: LC50 (the source's name); how it was run: as §1
SK-MEL-28 = experiment: Antiproliferative activity against human SK-MEL-28 cells after 48 hrs by SRB assay; conditions: SK-MEL-28, 48 h, read-out: LC50 (the source's name); how it was run: as §1
SK-MEL-5 = experiment: Antiproliferative activity against human SK-MEL-5 cells after 48 hrs by SRB assay; conditions: SK-MEL-5, 48 h; how it was run: as §2
A498 = experiment: Antiproliferative activity against human A498 cells after 48 hrs by SRB assay; conditions: A498, 48 h, read-out: LC50 (the source's name); how it was run: as §1
SNB-75 = experiment: Antiproliferative activity against human SNB75 cells after 48 hrs by SRB assay; conditions: SNB-75, 48 h; how it was run: as §1
SNB-19 = experiment: Antiproliferative activity against human SNB19 cells after 48 hrs by SRB assay; conditions: SNB-19, 48 h, read-out: LC50 (the source's name); how it was run: as §1
HOP-92 = experiment: Antiproliferative activity against human HOP92 cells after 48 hrs by SRB assay; conditions: HOP-92, 48 h; how it was run: as §1
NCI-H460 = experiment: Antiproliferative activity against human NCI-H460 cells after 48 hrs by SRB assay; conditions: NCI-H460, 48 h; how it was run: as §1
HCT-116 = experiment: Antiproliferative activity against human HCT116 cells after 48 hrs by SRB assay; conditions: HCT-116, 48 h; how it was run: as §2
[2] = read-out: LC50 (the source's name)

## COc1ccc(C2=NN(C(C)=O)C(c3cn(-c4ccccc4)nc3-c3ccc(Cl)cc3)C2)cc1 (configuration not stated)
OVCAR-5
  GI50: 1810 nM
OVCAR-5; [2]
  CC50: > 100 µM
CAKI-1
  GI50: 1960 nM
EKVX
  CC50: > 100 µM
HCC 2998
  GI50: 2210 nM
HCC 2998; [2]
  CC50: > 100 µM
MCF7
  CC50: > 100 µM
MDA-MB-231
  GI50: 1880 nM
UACC-62
  GI50: 2400 nM
UACC-62; [2]
  CC50: > 100 µM
BT-549
  CC50: > 100 µM
DU-145
  CC50: > 100 µM
SF-268
  GI50: 4.55 µM
  LC50: > 100 µM
U-251
  GI50: 1710 nM
SR
  GI50: 1570 nM
MDA-MB-468
  CC50: > 100 µM
SK-OV-3
  GI50: 2140 nM
SK-OV-3; [2]
  CC50: > 100 µM
RXF 393
  GI50: 1820 nM
SF-295
  GI50: 2480 nM
SF-295; [2]
  CC50: > 100 µM
NCI-H226
  CC50: > 100 µM
KM12
  CC50: > 100 µM
COLO 205
  GI50: 2160 nM
SK-MEL-2
  CC50: > 100 µM
M14
  CC50: > 100 µM
UO-31
  CC50: > 100 µM
NCI-H23
  GI50: 1770 nM
SF-539
  GI50: 1870 nM
T47D
  GI50: 1900 nM
[1]
  GI50: 1730 nM
  LC50 (50% lethal concentration): > 100 µM
NCI-H322M
  CC50: > 100 µM
NCI-H522
  GI50: 2200 nM
  LC50 (concentration killing 50% of tumour cells): > 100 µM
LOX IMVI
  GI50: 1660 nM
IGROV-1
  CC50: > 100 µM
SK-MEL-28
  CC50: > 100 µM
SK-MEL-5
  GI50: 1790 nM
A498
  CC50: > 100 µM
SNB-75
  GI50: 2760 nM
  LC50 (50% lethal concentration): > 100 µM
SNB-19
  CC50: > 100 µM
HOP-92
  GI50: 40 nM
NCI-H460
  GI50: 1980 nM
HCT-116
  GI50: 1940 nM
